Data taken from paper PMC3277802 (Journal of Controlled Release, 2011).

Assays:
human liver cathepsin B [1] = molecular target: T1, human liver cathepsin B (Homo sapiens, UniProt P07858); experiment: Cathepsin B-mediated polymer degradation; assay type: in vitro ADME; settings: for Cathepsin B degradation of polymer (in words): 44 μg/mL polymer, 1.28 μg/mL cathepsin B, acetate pH 5, 37 °C, SEC; for Degradation Type: Table 1 summary of peptidase susceptibility of copolymer
Outline: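 HPMA-oligolysine copolymers were made by RAFT polymerization. Cathepsin B was pre-activated with DTT/EDTA at 37 °C for 15 min, then used in pH 5 acetate/EDTA buffer at 1.28 μg/mL final. Polymer was 44 μg/mL final, at 37 °C. Aliquots taken over time were stopped with E-64. Relative differential refractive index profiles from SEC were compared, with supporting MALDI-TOF MS.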

human liver cathepsin B [2] = molecular target: T1, human liver cathepsin B; experiment: Polyplex destabilization by DLS under cathepsin B treatment; assay type: in vitro ADME; settings: 4 N:P, 5.33 μg/mL DNA, pH 5, 37 °C
Outline: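 Polyplexes were formed at 4 N:P: pCMV-Luc2 plasmid (0.1 mg/mL in ddH2O) was mixed with an equal volume of polymer for 10 min at room temperature. These were added to pre-activated cathepsin B (1.28 μg/mL final, pH 5 acetate) at 5.33 μg/mL DNA final. The sample sat in a capped cuvette pre-equilibrated at 37 °C. DLS particle size was read every 15 min for 8 hrs.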

NIH/3T3 cells = experiment: Cytotoxicity by MTS assay, NIH/3T3; assay type: cell-based; settings: free polymer, 4 hrs exposure, MTS at 48 hrs; four-parameter fit
Outline: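 Polymers at a range of concentrations were made up in ddH2O and diluted 10-fold into reduced-serum MEM. NIH/3T3 cells were rinsed once with PBS and exposed for 4 hrs. At 48 hrs MTS reagent was added, followed by 3 hrs of incubation and absorbance reading at 490 nm. IC50 was expressed in amine equivalents and obtained by a four-parameter variable-slope nonlinear fit.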

human liver cathepsin B [3] = molecular target: T1, human liver cathepsin B; assay type: in vitro ADME; settings: 4 N:P, 5.33 μg/mL DNA, cathepsin B pH 5, 37 °C; normalized to plasmid-only
Outline: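 Plasmid was pre-labelled with YOYO-1 (dye:base pair 1:50, 1 hr, room temperature) and complexed with polymer at 4 N:P. Polyplexes were incubated with pre-activated cathepsin B (pH 5 acetate, 37 °C) at 5.33 μg/mL DNA final. Timed aliquots were stopped with E-64 and diluted in ddH2O. Fluorescence was read at ex 491/em 509 nm and normalized to uncomplexed plasmid signal.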

YOYO-1 fluorescence relative to free plasmid by 8 hrs of cathepsin B exposure (human liver cathepsin B [3]) [%]	Substance	Cathepsin B degradation of polymer (in words) (human liver cathepsin B [1])	Degradation Type (human liver cathepsin B [1])	Polyplex particle size over 8 hrs cathepsin B treatment (human liver cathepsin B [2]; DLS every 15 min)	IC50 (μg/mL), NIH/3T3 (NIH/3T3 cells) [µg/mL]	Polyplex particle size at start of cathepsin B treatment (human liver cathepsin B [2]; DLS)	Polyplex particle size after 4 hrs cathepsin B treatment (plateau) (human liver cathepsin B [2]; DLS every 15 min)
–	HPMA-co-MaAhx(D)FKFLAhx(D)K10 [pH(D)Cath(D)K10]	no degradation	None	~ 150 nm	30.3	–	–
–	HPMA-co-MaAhxFKFLAhx(D)K10 [pHCath(D)K10]	–	–	~ 600 nm	28.7	–	–
70	HPMA-co-MaAhxFKFLAhxK10 [pHCathK10]	–	Endo/exopeptidase	–	29.7	~ 150 nm	about 500 nm
–	HPMA-co-MaAhxK10 [reference compound]	observed MW shift over 4hrs is comparable to 10 min with pHCathK10	–	–	–	–	–
